Source: ChEMBL document CHEMBL4118273, “Design, Synthesis, and Biological Evaluation of Pyrimido[4,5- d]pyrimidine-2,4(1 H,3 H)-diones as Potent and Selective Epidermal Growth Factor Receptor (EGFR) Inhibitors against L858R/T790M Resistance Mutation” (J Med Chem, 2018)
≈ marks a conversion by molar mass, not a printed value.

How the values were obtained:
[1] = target: Epidermal growth factor receptor (Homo sapiens, UniProt P00533, L858R/T790M); experiment: Inhibition of recombinant human GST-tagged EGFR L858R/T790M double mutant expressed in baculovirus expression system using Poly(Glu,Tyr)4:1 as substrate after 1 hr by ELISA
Homo sapiens [2] = species: Homo sapiens; experiment: Selectivity index, ratio of IC50 for human A431 cells harboring wild type EGFR to IC50 for human NCI-H1975 cells harboring EGFR L858R/T790M double mutant
Method in brief: (§1)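 Cell growth inhibition measured by sulforhodamine B colorimetric assay in H1975 (EGFR L858R/T790M) and A431 (overexpressed wild-type EGFR) cells; IC50 values are means ± SD of at least three independent determinations. Selectivity is taken as the A431:H1975 IC50 ratio.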

NCI-H1975 = experiment: Antiproliferative activity against human NCI-H1975 cells harboring EGFR L858R/T790M double mutant after 72 hrs by SRB assay; type: functional, cell-based; conditions: NCI-H1975, 72 h; method in brief: as §1
A-431 = experiment: Cytotoxicity against human A431 cells harboring wild type EGFR assessed as reduction in cell viability after 72 hrs by SRB assay; type: cell-based; conditions: A-431, 72 h; method in brief: as §1
Homo sapiens [3] = species: Homo sapiens; experiment: Selectivity ratio of IC50 for recombinant human GST-tagged EGFR (668 to 1210 residues) expressed in baculovirus expression system to IC50 for recombinant human GST-tagged EGFR L858R/T790M double mutant expressed in baculovirus expression system
Method in brief: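 ELISA-based EGFR tyrosine kinase assay run on wild-type and L858R/T790M enzymes. IC50 values come from at least three independent determinations, reported as means ± SD. Selectivity is the wild-type IC50 divided by the L858R/T790M IC50.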

[4] = Aqueous solubility in pH 7.4 PBS buffer by UV-Visible spectrophotometric method; type: physicochemical
Method in brief: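 Solubility determined in 0.1 M PBS, pH 7.4, by UV-visible spectrophotometry.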

[5] = target: Epidermal growth factor receptor (Homo sapiens, UniProt P00533); experiment: Inhibition of recombinant human GST-tagged EGFR (668 to 1210 residues) expressed in baculovirus expression system using Poly(Glu,Tyr)4:1 as substrate after 1 hr by ELISA
Epidermal growth factor receptor (Homo sapiens, UniProt P00533), sequence (P00533 whole entry, the tested form may be a part): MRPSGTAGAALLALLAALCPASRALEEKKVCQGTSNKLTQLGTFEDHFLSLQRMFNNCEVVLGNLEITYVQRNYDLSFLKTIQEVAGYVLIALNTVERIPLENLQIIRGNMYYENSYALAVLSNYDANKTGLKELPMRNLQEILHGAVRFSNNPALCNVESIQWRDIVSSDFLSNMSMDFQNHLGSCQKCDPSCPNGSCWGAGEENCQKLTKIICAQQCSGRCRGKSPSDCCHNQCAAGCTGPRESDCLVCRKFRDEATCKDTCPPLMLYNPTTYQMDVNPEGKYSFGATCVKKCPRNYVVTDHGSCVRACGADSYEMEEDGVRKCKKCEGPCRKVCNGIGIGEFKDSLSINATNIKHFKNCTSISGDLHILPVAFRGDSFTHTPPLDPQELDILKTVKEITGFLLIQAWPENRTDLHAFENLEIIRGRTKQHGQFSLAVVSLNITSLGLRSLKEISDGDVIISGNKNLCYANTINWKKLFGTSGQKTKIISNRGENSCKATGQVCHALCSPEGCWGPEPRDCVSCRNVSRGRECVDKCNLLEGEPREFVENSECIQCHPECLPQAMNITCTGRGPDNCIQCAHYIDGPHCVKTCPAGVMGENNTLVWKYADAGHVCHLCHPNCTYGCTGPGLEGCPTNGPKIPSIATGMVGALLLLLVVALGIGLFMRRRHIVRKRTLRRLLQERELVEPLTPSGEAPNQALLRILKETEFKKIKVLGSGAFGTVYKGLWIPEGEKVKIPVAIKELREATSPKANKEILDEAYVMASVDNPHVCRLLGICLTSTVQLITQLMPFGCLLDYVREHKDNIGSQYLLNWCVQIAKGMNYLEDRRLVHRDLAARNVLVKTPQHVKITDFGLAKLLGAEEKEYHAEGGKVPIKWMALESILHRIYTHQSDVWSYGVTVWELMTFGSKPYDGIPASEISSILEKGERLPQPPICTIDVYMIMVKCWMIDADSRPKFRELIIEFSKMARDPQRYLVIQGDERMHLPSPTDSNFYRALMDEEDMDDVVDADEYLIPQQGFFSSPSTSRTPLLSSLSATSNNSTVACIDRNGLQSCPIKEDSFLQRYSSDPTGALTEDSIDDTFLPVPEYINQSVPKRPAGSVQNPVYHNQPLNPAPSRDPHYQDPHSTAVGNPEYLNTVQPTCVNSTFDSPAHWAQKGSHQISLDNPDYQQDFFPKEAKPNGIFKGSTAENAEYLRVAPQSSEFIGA

Epidermal growth factor receptor (Homo sapiens, UniProt P00533, L858R/T790M), sequence (P00533 25-1210 T790M/L858R limits assumed): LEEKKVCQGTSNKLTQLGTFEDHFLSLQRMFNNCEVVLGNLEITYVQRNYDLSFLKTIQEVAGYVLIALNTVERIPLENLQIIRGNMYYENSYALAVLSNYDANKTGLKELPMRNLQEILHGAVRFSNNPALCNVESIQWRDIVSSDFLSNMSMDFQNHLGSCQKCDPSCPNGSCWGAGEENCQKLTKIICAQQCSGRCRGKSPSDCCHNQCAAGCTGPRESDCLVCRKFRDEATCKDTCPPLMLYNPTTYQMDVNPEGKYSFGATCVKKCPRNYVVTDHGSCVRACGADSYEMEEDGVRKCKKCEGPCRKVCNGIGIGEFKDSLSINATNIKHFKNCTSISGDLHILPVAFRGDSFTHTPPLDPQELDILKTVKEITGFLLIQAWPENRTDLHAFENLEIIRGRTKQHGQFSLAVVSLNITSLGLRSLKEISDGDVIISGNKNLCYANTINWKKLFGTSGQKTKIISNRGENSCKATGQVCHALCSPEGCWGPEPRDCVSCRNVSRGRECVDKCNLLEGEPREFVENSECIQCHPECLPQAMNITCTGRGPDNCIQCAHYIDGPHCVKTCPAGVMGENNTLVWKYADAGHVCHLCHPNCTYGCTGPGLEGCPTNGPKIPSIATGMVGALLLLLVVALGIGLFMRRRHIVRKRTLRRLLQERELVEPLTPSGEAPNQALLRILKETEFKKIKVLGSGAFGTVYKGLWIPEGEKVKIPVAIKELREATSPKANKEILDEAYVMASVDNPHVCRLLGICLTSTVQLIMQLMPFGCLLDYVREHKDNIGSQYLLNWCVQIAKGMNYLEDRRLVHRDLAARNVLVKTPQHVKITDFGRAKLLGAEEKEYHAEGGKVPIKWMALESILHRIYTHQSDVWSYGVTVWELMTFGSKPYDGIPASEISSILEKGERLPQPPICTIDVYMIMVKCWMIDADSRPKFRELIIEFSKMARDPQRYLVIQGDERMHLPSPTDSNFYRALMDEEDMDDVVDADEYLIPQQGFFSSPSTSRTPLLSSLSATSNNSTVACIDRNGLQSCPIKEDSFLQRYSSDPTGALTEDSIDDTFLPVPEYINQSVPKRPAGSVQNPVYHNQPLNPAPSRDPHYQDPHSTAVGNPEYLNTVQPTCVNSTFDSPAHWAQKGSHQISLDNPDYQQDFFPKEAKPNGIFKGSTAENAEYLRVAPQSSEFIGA

| Structure (SMILES) | IC50 [1] [nM] | Ratio IC50 (Homo sapiens [2]) | IC50 (NCI-H1975) [nM] | IC50 (A-431) [nM] | Ratio IC50 (Homo sapiens [3]) | solubility [4] [µg/mL] | IC50 [5] [nM] |
| --- | --- | --- | --- | --- | --- | --- | --- |
| C=CC(=O)Nc1cccc(-n2c(=O)n(C(C)C)c(=O)c3cnc(Nc4ccc(N5CCN(C)CC5)c(C)c4)nc32)c1 | 1 | 40 | 24 | 954 | 34 | 280 (≈ 505 µM) | 34 |
| C=CC(=O)Nc1cccc(-n2c(=O)n(C)c(=O)c3cnc(Nc4ccc(N5CCN(C(C)=O)CC5)cc4OC)nc32)c1 | 46 | – | > 10000 | > 10000 | 3.9 | < 10 | 180 |
| C=CC(=O)Nc1cccc(-n2c(=O)n(C)c(=O)c3cnc(Nc4ccc(N5CCSCC5)cc4OC)nc32)c1 | 91 | 15 | 573 | 8370 | 3.5 | 45 (≈ 82.5 µM) | 314 |
| C=CC(=O)Nc1cccc(-n2c(=O)n(CCCc3ccccc3)c(=O)c3cnc(Nc4ccc(N5CCC(N(C)C)CC5)cc4OC)nc32)c1 | 1.4 | 4.1 | 358 | 1460 | 2.7 | 104 (≈ 154 µM) | 3.8 |
| C=CC(=O)Nc1cccc(-n2c(=O)n(C(C)C)c(=O)c3cnc(Nc4ccc(N(C)CCN(C)C)cc4OC)nc32)c1 | 16 | 14 | 138 | 1950 | 7.6 | 1050 (≈ 1840 µM) | 121 |
| C=CC(=O)Nc1cccc(-n2c(=O)n(C(C)C)c(=O)c3cnc(Nc4ccc(N5CCN(C)CC5)c(OC)c4)nc32)c1 | 6.8 | 28 | 37 | 1050 | 18 | 309 (≈ 541 µM) | 119 |
| C=CC(=O)Nc1cccc(-n2c(=O)n(CC)c(=O)c3cnc(Nc4ccc(N5CCC(N(C)C)CC5)cc4OC)nc32)c1 | 2.5 | – | 175 | > 10000 | 44 | 229 (≈ 392 µM) | 111 |
| C=CC(=O)Nc1cccc(Nc2nc(Nc3ccc(N4CCN(C(C)=O)CC4)cc3OC)ncc2C(F)(F)F)c1 [ROCILETINIB] | – | – | 31 | 641 | – | – | – |
| C=CC(=O)Nc1cccc(-n2c(=O)n(C(C)C)c(=O)c3cnc(Nc4ccc(N5CCC(N6CCN(C)CC6)CC5)cc4OC)nc32)c1 | 14 | 9 | 154 | 1380 | 17 | 121 (≈ 185 µM) | 240 |
| C=CC(=O)Nc1cccc(-n2c(=O)n(C)c(=O)c3cnc(Nc4ccccc4)nc32)c1 | 68 | – | 9260 | > 10000 | 1.2 | < 10 | 82 |
| C=CC(=O)Nc1cccc(-n2c(=O)n(Cc3ccccc3)c(=O)c3cnc(Nc4ccc(N5CCC(N(C)C)CC5)cc4OC)nc32)c1 | 1.9 | 12 | 278 | 3300 | 0.6 | 137 (≈ 212 µM) | 1.2 |
| C=CC(=O)Nc1cccc(-n2c(=O)n(CCC)c(=O)c3cnc(Nc4ccc(N5CCC(N(C)C)CC5)cc4OC)nc32)c1 | 0.4 | 69 | 60 | 4130 | 33 | 184 (≈ 307 µM) | 13 |
| C=CC(=O)Nc1cccc(-n2c(=O)n(C)c(=O)c3cnc(Nc4ccc(N5CCOCC5)cc4OC)nc32)c1 | 70 | – | > 10000 | > 10000 | 4.9 | 61 (≈ 115 µM) | 341 |
| C=CC(=O)Nc1cccc(-n2c(=O)n(CCc3ccccc3)c(=O)c3cnc(Nc4ccc(N5CCC(N(C)C)CC5)cc4OC)nc32)c1 | 1 | 11 | 189 | 2040 | 0.7 | 99 (≈ 150 µM) | 0.7 |
| C=CC(=O)Nc1cccc(-n2c(=O)n(C(C)C)c(=O)c3cnc(Nc4ccc(N5CCC(N(C)C)CC5)cc4OC)nc32)c1 | 0.8 | – | 50 | > 10000 | 25 | 176 (≈ 294 µM) | 20 |
| C=CC(=O)Nc1cccc(-n2c(=O)n(C(C)C)c(=O)c3cnc(Nc4ccc(OCCN(C)C)cc4OC)nc32)c1 | 115 | 36 | 99 | 3600 | 2 | 647 (≈ 1160 µM) | 227 |
| C=CC(=O)Nc1cccc(-n2c(=O)n(C)c(=O)c3cnc(Nc4ccc(N5CCC(N(C)C)CC5)cc4OC)nc32)c1 | – | – | 230 | 3890 | – | 531 (≈ 931 µM) | – |
